Assay results: ChEMBL document CHEMBL1156631 (J Med Chem, 2008)

What follows are compounds tested against T1, Cannabinoid receptor 1 (Homo sapiens, UniProt P21554) (assay: Agonist activity at human CB1 receptor expressed in Sf9 cells by GTP-europium binding assay).
Method in brief: (§1)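 Membranes were from Sf9 insect cells cotransfected with CB1 or CB2 plus Gαi3 (Bmax 1.7 pmol/mL). Compound (0.01 nM–10 µM, 1% DMSO final) was added to buffer with Hepes, BSA, 10 mM MgCl2, 150 mM NaCl, 5 µM GDP, 10 nM GTP-europium, saponin and membranes (CB1 4.5 µg/well, CB2 14 µg/well). 100% efficacy was set by 3 µM reference agonist.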

T1 sequence (P21554 whole entry): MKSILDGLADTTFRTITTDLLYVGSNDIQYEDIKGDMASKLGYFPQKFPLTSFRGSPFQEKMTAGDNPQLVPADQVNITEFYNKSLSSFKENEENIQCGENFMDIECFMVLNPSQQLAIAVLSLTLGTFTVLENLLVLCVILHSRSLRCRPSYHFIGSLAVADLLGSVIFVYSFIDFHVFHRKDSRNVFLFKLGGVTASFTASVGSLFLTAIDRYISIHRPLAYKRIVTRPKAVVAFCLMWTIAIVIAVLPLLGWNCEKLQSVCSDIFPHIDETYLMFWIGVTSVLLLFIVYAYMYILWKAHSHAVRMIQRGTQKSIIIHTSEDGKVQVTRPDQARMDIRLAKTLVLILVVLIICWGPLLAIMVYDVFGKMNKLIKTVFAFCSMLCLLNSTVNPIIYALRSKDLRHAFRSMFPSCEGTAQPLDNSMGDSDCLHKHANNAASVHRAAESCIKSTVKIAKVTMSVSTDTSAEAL

SMILES	EC50 [nM]
CCn1c2ccccc2c2cc(NC(=O)CCc3nc(-c4ccccc4Cl)no3)ccc21	> 10000
CCn1c2ccccc2c2cc(NC(=O)CCc3cc(-c4ccccc4F)[nH]n3)ccc21	> 10000
O=C(CCc1nc(-c2ccc(F)cc2Cl)no1)Nc1ccc(C(F)(F)F)c(Cl)c1	> 10000
Fc1ccc(-c2noc(CCCOc3cnc4ccc(Cl)cc4c3)n2)c(Cl)c1	1100
CCn1c2ccccc2c2cc(NC(=O)CCc3cc(-c4ccccc4F)n(C)n3)ccc21	> 10000
CC(C)(C)c1cc(NCCCc2nc(-c3ccc(F)cc3Cl)no2)no1	670
O=C(CCc1nc(-c2ccc(F)cc2Cl)no1)Nc1ccc(C(F)(F)F)nc1	2800

The compounds below were run against T2, Cannabinoid receptor 2 (Homo sapiens, UniProt P34972) (assay: Agonist activity at human recombinant CB2 receptor expressed in Sf9 cells by GTP-europium binding assay).
T2 sequence (P34972 whole entry): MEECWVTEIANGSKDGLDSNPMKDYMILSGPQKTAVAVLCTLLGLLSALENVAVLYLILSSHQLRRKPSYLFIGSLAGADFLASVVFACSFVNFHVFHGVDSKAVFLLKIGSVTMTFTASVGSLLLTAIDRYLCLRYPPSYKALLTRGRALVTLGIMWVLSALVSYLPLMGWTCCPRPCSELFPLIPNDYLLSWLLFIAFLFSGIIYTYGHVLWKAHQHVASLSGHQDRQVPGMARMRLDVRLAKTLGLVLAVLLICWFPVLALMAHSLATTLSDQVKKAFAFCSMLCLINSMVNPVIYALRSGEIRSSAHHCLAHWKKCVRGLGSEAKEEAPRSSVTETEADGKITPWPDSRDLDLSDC
Method in brief: as §1

SMILES	EC50 [nM]
CCn1c2ccccc2c2cc(NC(=O)CCc3nc(-c4ccccc4Cl)no3)ccc21	6
CCn1c2ccccc2c2cc(NC(=O)CCc3cc(-c4ccccc4F)[nH]n3)ccc21	> 10000
O=C(CCc1nc(-c2ccc(F)cc2Cl)no1)Nc1ccc(C(F)(F)F)c(Cl)c1	62
Fc1ccc(-c2noc(CCCOc3cnc4ccc(Cl)cc4c3)n2)c(Cl)c1	7.2
CCn1c2ccccc2c2cc(NC(=O)CCc3cc(-c4ccccc4F)n(C)n3)ccc21	> 10000
CC(C)(C)c1cc(NCCCc2nc(-c3ccc(F)cc3Cl)no2)no1	27
O=C(CCc1nc(-c2ccc(F)cc2Cl)no1)Nc1ccc(C(F)(F)F)nc1	97

What follows are compounds tested against T1, Cannabinoid receptor 1 (assay: Agonist activity at human recombinant CB1 receptor expressed in Sf9 cells by GTP-europium binding assay relative to CP-55940).
Method in brief: as §1, with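 “µg/well). Incubation was 45 min at room temperature, then filtration and washing, with fluorescence read at 615 nm.” for “µg/well).”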

SMILES	Emax [%]
Fc1ccc(-c2noc(CCCOc3cnc4ccc(Cl)cc4c3)n2)c(Cl)c1	92
CC(C)(C)c1cc(NCCCc2nc(-c3ccc(F)cc3Cl)no2)no1	33
O=C(CCc1nc(-c2ccc(F)cc2Cl)no1)Nc1ccc(C(F)(F)F)nc1	17

Each compound was assayed against T2, Cannabinoid receptor 2 (assay: Agonist activity at human recombinant CB2 receptor expressed in Sf9 cells by GTP-europium binding assay relative to CP-55940).
Method in brief: as §1, with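 “µg/well). Incubation was 45 min at room temperature, then filtration and washing, with fluorescence read at 615 nm.” for “µg/well).”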

SMILES	Emax [%]
CCn1c2ccccc2c2cc(NC(=O)CCc3nc(-c4ccccc4Cl)no3)ccc21	100
O=C(CCc1nc(-c2ccc(F)cc2Cl)no1)Nc1ccc(C(F)(F)F)c(Cl)c1	120
Fc1ccc(-c2noc(CCCOc3cnc4ccc(Cl)cc4c3)n2)c(Cl)c1	110
CC(C)(C)c1cc(NCCCc2nc(-c3ccc(F)cc3Cl)no2)no1	110
O=C(CCc1nc(-c2ccc(F)cc2Cl)no1)Nc1ccc(C(F)(F)F)nc1	120

Each compound was assayed against T1, Cannabinoid receptor 1 (assay: Agonist activity at human recombinant CB1 receptor expressed in CHO-K1 cells assessed as inhibition of forskolin-stimulated intracellular cAMP level).
Format: functional, cell-based
Method in brief: (§2)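 CHO-K1 cells stably expressing human or rat CB1 or CB2 were used. Compounds were diluted from DMSO into HBSS/HEPES/BSA buffer containing 60 µM forskolin, then combined with 5000 cells/well plus Alexa647 anti-cAMP antibody, 1 h at room temperature. A biotinylated-cAMP detection mix was added for another 1 h.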

SMILES	EC50 [nM]
O=C(CCc1nc(-c2ccc(F)cc2Cl)no1)Nc1ccc(C(F)(F)F)c(Cl)c1	> 1000
Fc1ccc(-c2noc(CCCOc3cnc4ccc(Cl)cc4c3)n2)c(Cl)c1	990
CC(C)(C)c1cc(NCCCc2nc(-c3ccc(F)cc3Cl)no2)no1	> 1000
O=C(CCc1nc(-c2ccc(F)cc2Cl)no1)Nc1ccc(C(F)(F)F)nc1	> 1000

The compounds below were run against T2, Cannabinoid receptor 2 (assay: Agonist activity at human recombinant CB2 receptor expressed in CHO-K1 cells assessed as inhibition of forskolin-stimulated intracellular cAMP level).
Format: functional, cell-based
Method in brief: as §2

SMILES	EC50 [nM]
O=C(CCc1nc(-c2ccc(F)cc2Cl)no1)Nc1ccc(C(F)(F)F)c(Cl)c1	25
Fc1ccc(-c2noc(CCCOc3cnc4ccc(Cl)cc4c3)n2)c(Cl)c1	3.6
CC(C)(C)c1cc(NCCCc2nc(-c3ccc(F)cc3Cl)no2)no1	130
O=C(CCc1nc(-c2ccc(F)cc2Cl)no1)Nc1ccc(C(F)(F)F)nc1	78

What follows are compounds tested against T1, Cannabinoid receptor 1 (assay: Agonist activity at human recombinant CB1 receptor expressed in CHO-K1 cells assessed as inhibition of forskolin-stimulated intracellular cAMP level relative to CP-55940).
Format: functional, cell-based
Method in brief: as §2, with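 “h. Emission at 665 nm gave concentration-response curves and EC50; Emax is expressed as a percentage of the reference agonist maximum.” for “h.”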

SMILES	Emax [%]
Fc1ccc(-c2noc(CCCOc3cnc4ccc(Cl)cc4c3)n2)c(Cl)c1	48

These compounds were tested against T2, Cannabinoid receptor 2 (assay: Agonist activity at human recombinant CB2 receptor expressed in CHO-K1 cells assessed as inhibition of forskolin-stimulated intracellular cAMP level relative to CP-55940).
Format: functional, cell-based
Method in brief: as §2, with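 “h. Emission at 665 nm gave concentration-response curves and EC50; Emax is expressed as a percentage of the reference agonist maximum.” for “h.”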

SMILES	Emax [%]
O=C(CCc1nc(-c2ccc(F)cc2Cl)no1)Nc1ccc(C(F)(F)F)c(Cl)c1	97
Fc1ccc(-c2noc(CCCOc3cnc4ccc(Cl)cc4c3)n2)c(Cl)c1	99
CC(C)(C)c1cc(NCCCc2nc(-c3ccc(F)cc3Cl)no2)no1	90
O=C(CCc1nc(-c2ccc(F)cc2Cl)no1)Nc1ccc(C(F)(F)F)nc1	96

What follows are compounds tested against Cannabinoid receptor 1 (Rattus norvegicus, UniProt P20272) (assay: Agonist activity at rat recombinant CB1 receptor expressed in CHO-K1 cells assessed as inhibition of forskolin-stimulated intracellular cAMP level).
Cannabinoid receptor 1 (Rattus norvegicus, UniProt P20272), sequence (P20272 whole entry): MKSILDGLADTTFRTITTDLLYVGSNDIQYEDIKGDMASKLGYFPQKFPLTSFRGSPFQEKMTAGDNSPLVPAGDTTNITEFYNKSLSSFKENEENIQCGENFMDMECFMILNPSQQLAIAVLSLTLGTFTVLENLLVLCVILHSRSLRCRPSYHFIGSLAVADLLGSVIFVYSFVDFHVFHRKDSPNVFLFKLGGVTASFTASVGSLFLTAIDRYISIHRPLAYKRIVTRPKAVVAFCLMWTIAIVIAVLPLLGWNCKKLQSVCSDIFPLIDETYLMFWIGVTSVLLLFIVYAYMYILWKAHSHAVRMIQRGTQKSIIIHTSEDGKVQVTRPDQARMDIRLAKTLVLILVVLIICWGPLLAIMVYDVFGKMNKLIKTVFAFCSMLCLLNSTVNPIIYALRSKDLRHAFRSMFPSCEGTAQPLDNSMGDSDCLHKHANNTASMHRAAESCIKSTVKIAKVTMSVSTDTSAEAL
Format: functional, cell-based
Method in brief: as §2

SMILES	EC50 [nM]
O=C(CCc1nc(-c2ccc(F)cc2Cl)no1)Nc1ccc(C(F)(F)F)c(Cl)c1	> 1000
Fc1ccc(-c2noc(CCCOc3cnc4ccc(Cl)cc4c3)n2)c(Cl)c1	83
CC(C)(C)c1cc(NCCCc2nc(-c3ccc(F)cc3Cl)no2)no1	> 1000
O=C(CCc1nc(-c2ccc(F)cc2Cl)no1)Nc1ccc(C(F)(F)F)nc1	> 1000

The compounds below were run against T3, Cannabinoid receptor 2 (Rattus norvegicus, UniProt Q9QZN9) (assay: Agonist activity at rat recombinant CB2 receptor expressed in CHO-K1 cells assessed as inhibition of forskolin-stimulated intracellular cAMP level).
T3 sequence (Q9QZN9 whole entry): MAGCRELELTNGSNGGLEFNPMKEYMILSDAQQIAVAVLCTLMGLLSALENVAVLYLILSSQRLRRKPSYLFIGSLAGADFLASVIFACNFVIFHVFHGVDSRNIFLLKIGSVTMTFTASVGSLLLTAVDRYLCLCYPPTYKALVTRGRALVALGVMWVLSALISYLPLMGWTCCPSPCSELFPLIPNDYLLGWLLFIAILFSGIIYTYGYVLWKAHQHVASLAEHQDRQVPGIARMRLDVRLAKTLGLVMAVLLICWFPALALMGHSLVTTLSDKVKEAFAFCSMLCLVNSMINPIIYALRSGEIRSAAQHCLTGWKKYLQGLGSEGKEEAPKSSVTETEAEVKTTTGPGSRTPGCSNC
Format: functional, cell-based
Method in brief: as §2, with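 “h. Emission at 665 nm gave concentration-response curves and EC50; Emax is expressed as a percentage of the reference agonist maximum.” for “h.”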

SMILES	EC50 [nM]
O=C(CCc1nc(-c2ccc(F)cc2Cl)no1)Nc1ccc(C(F)(F)F)c(Cl)c1	79
Fc1ccc(-c2noc(CCCOc3cnc4ccc(Cl)cc4c3)n2)c(Cl)c1	5.1
CC(C)(C)c1cc(NCCCc2nc(-c3ccc(F)cc3Cl)no2)no1	190
O=C(CCc1nc(-c2ccc(F)cc2Cl)no1)Nc1ccc(C(F)(F)F)nc1	73

Each compound was assayed against Cannabinoid receptor 1 (Rattus norvegicus) (UniProt P20272) (assay: Agonist activity at rat recombinant CB1 receptor expressed in CHO-K1 cells assessed as inhibition of forskolin-stimulated intracellular cAMP level relative to CP-55940).
Cannabinoid receptor 1 (Rattus norvegicus), sequence (P20272 whole entry): as the sequence (P20272 whole entry) above
Format: functional, cell-based
Method in brief: as §2, with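 “h. Emission at 665 nm gave concentration-response curves and EC50; Emax is expressed as a percentage of the reference agonist maximum.” for “h.”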

SMILES	Emax [%]
Fc1ccc(-c2noc(CCCOc3cnc4ccc(Cl)cc4c3)n2)c(Cl)c1	98

What follows are compounds tested against T4, Cannabinoid receptor 2 (Rattus norvegicus) (UniProt Q9QZN9) (assay: Agonist activity at rat recombinant CB2 receptor expressed in CHO-K1 cells assessed as inhibition of forskolin-stimulated intracellular cAMP level relative to CP-55940).
T4 sequence (whole entry): T3 sequence (Q9QZN9 whole entry)
Format: functional, cell-based
Method in brief: as §2, with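 “h. Emission at 665 nm gave concentration-response curves and EC50; Emax is expressed as a percentage of the reference agonist maximum.” for “h.”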

SMILES	Emax [%]
O=C(CCc1nc(-c2ccc(F)cc2Cl)no1)Nc1ccc(C(F)(F)F)c(Cl)c1	100
Fc1ccc(-c2noc(CCCOc3cnc4ccc(Cl)cc4c3)n2)c(Cl)c1	99
CC(C)(C)c1cc(NCCCc2nc(-c3ccc(F)cc3Cl)no2)no1	82
O=C(CCc1nc(-c2ccc(F)cc2Cl)no1)Nc1ccc(C(F)(F)F)nc1	95
